The text below walks through data of ChEMBL document CHEMBL1149675, “Structure-activity relationship of chalcones and related derivatives as ligands for detecting of beta-amyloid plaques in the brain” (Bioorg Med Chem, 2007).

Calls of active or inactive are those of the source. The rule behind the calls is not given here.

Biological target in the first data set: not listed separately
The experiment in a line: Displacement of [125I]DMIC from amyloid beta 1-42 aggregates. More on the design: species or system Homo sapiens.
Settings: not given
In general terms: In a radioligand displacement assay an active substance lowers the binding of a labelled ligand.
By Ki is commonly meant a measure of affinity in units of concentration, obtained from inhibition or displacement. Higher therefore signals weaker binding. Compound `O=C(/C=C/c1ccsc1)c1ccc(I)cc1` registered a Ki of 93 nM. In the case of `CN(C)c1ccc(/C=C/C(=O)c2ccc(Br)o2)cc1`, the inhibition constant Ki is 126 nM.

Turning to `CN(C)c1ccc(/C=C/C(=O)c2ccc(I)cc2)o1`, the affinity, expressed as Ki, was 1130 nM. `Nc1c(/N=N/c2ccc(-c3ccc(/N=N/c4cc(S(=O)(=O)O)c5ccccc5c4N)cc3)cc2)cc(S(=O)(=O)O)c2ccccc12` [CONGO RED] yielded a Ki of more than 10000 nM.

Consider `Nc1ccc(/C=C/C(=O)c2ccc(I)s2)cc1`, for which the affinity corresponds to a Ki of 121 nM.

`CN(C)c1ccc(/C=C/C(=O)c2ccc(I)s2)o1` gave a Ki of 1610 nM.

`O=C(/C=C/c1ccoc1)c1ccc(I)cc1`: the Ki worked out at 125 nM. Still for that read-out and setting: under `CN(C)c1ccc(C(=O)/C=C/c2ccc(Br)s2)cc1` stands 106 nM; under `Nc1ccc(C(=O)/C=C/c2ccc(I)cc2)cc1`, 248 nM.

As for `Nc1ccc(C(=O)/C=C/c2ccc(Br)s2)cc1`, the Ki turned out to be 476 nM. The same measure, in the same setting: to `CNc1ccc(C(=O)/C=C/c2ccc(Br)s2)cc1` belongs 198 nM. Still for that read-out and setting: to `O=C(/C=C/c1ncc[nH]1)c1ccc(I)cc1` belongs 797 nM. `CN(C)c1ccc(/C=C/C(=O)c2ccc(I)s2)cc1` returned a Ki of 3.9 nM. Same read-out and setting: under `O=C(/C=C/c1nccs1)c1ccc(I)cc1` stands more than 10000 nM. Take `CN(C)c1ccc(/C=C/C(=O)c2ccc(Br)o2)s1`: the affinity, expressed as Ki, was 2650 nM. On the same count and under the same terms, to `O=C(/C=C/c1cccs1)c1ccc(I)cc1` belongs 102 nM; to `Cc1ccc2c(c1)sc(-c1ccc(N(C)C)cc1)[n+]2C` [THIOFLAVIN T], more than 10000 nM. Regarding `CN(C)c1ccc(C(=O)/C=C/c2ccc(I)cc2)cc1`, affinity was put at a Ki of 13.3 nM.

With `CN(C)c1ccc(/C=C/C(=O)c2ccc(I)s2)s1`, the affinity corresponds to a Ki of 137 nM. `CNc1ccc(/C=C/C(=O)c2ccc(I)s2)cc1` came in with a Ki of 14.1 nM. As for `O=C(/C=C/c1ccco1)c1ccc(I)cc1`, the Ki was 908 nM. Turning to `CN(C)c1ccc(/C=C/C(=O)c2ccc(Br)o2)o1`, the Ki is more than 10000 nM. For the compound `O=C(/C=C/c1ccccc1)c1ccc(I)cc1`, the Ki stood at 151 nM. Turning to `CNc1ccc(C(=O)/C=C/c2ccc(I)cc2)cc1`, the Ki turned out to be 23.9 nM. `CN(C)c1ccc(/C=C/C(=O)c2ccc(I)cc2)s1` came in with a Ki of 113 nM.

The next data set is filed under the species Mus musculus. Briefly: Binding affinity for beta amyloid plaques in Alzheimer's mouse model brain.
Settings: not given
The method, boiled down: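 Paraffin sections, 5 µm, of formaldehyde-fixed Alzheimer's model mouse brain. Deparaffinised, held in PBS 30 min, stained with compound at 100 µM in 50% ethanol, washed in PBS 15 min, then mounted. Fluorescence read by confocal microscopy at 458 excitation and 540–580 emission. Serial sections immunostained for β-amyloid with DAB.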
Consider `CN(C)c1ccc(/C=C/C(=O)c2ccc(I)s2)cc1`, for which the result was Active.

The next data set deals with Brain. The experiment in a line: Biodistribution in ddY mouse brain at 4.2 to 6.3 kBq, iv after 2 mins. Type of data set: ADME, organism-based. Conditions: in vivo. The method, boiled down:
(§1)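 [125I]-labelled ligand in saline with 10% ethanol, given by tail-vein injection to normal ddY mice (5 weeks old, 23–25 g). Mice killed at set times post-injection. Organs removed and weighed, radioactivity gamma-counted, expressed as % injected dose per gram. Mean (SD) of five mice per time point.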
On to `CN(C)c1ccc(/C=C/C(=O)c2ccc([125I])s2)cc1`, for which the Drug uptake was 2.46 % ID/g.

The next data set concerns Brain. Briefly: Biodistribution in ddY mouse brain at 4.2 to 6.3 kBq, iv after 10 mins. Type of data set: ADME, organism-based. The conditions noted are these: in vivo. Put shortly:
as §1
`CN(C)c1ccc(/C=C/C(=O)c2ccc([125I])s2)cc1` displayed a Drug uptake of 0.75 % ID/g.

The next data set has as its system Brain. Briefly: Biodistribution in ddY mouse brain at 4.2 to 6.3 kBq, iv after 30 mins. Type of data set: ADME, organism-based. Conditions: in vivo, 0.5 h. Put shortly:
as §1
`CN(C)c1ccc(/C=C/C(=O)c2ccc([125I])s2)cc1` came in with a Drug uptake of 0.31 % ID/g.

A further data set concerns Brain. Briefly: Biodistribution in ddY mouse brain at 4.2 to 6.3 kBq, iv after 60 mins. Conditions: in vivo, 1 h. The format is ADME, organism-based. The method, boiled down: as §1
`CN(C)c1ccc(/C=C/C(=O)c2ccc([125I])s2)cc1` displayed a Drug uptake of 0.21 % ID/g.
